This note sets out measurements from ChEMBL document CHEMBL1124957, “6-Benzoxazinylpyridazin-3-ones: potent, long-acting positive inotrope and peripheral vasodilator agents” (J Med Chem, 1990).

The subject of experiment [1] is Canis familiaris. Put plainly: Mean arterial blood pressure (MAP) in dog after intravenous dose of 0.100 mg/kg. The conditions noted are these: dose 0.1 mg/kg. The experiment is classed as functional, Canis lupus familiaris. The method in brief: (§1)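 Anesthetized adult mongrel dogs (sodium pentobarbital 45 mg/kg ip), artificially respired; MAP from cannulated femoral artery, infusion into femoral vein. Dopamine standard (10–15 μg/kg/min, 3 min) checked inotropic responsiveness. Compounds dissolved in DMF, diluted to 10% final in saline; stepwise 3–4 increasing doses, each infused over 5 min after prior peak. CF, MAP, HR expressed as % change from predrug control vs cumulative dose.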

Experiment [2] relates to Canis familiaris. Put plainly: Heart rate (HR) in dog after intravenous dose of 0.100 mg/kg. The experiment is classed as functional, Canis lupus familiaris. The conditions noted are these: dose 0.1 mg/kg. The method in brief: as §1
Experiment [3] relates to Canis familiaris. As to the kind of experiment: Myocardial contractile force (CF) in dog after intravenous dose of 0.100 mg/kg. The conditions noted are these: dose 0.1 mg/kg. The experiment is classed as functional, Canis lupus familiaris, Myocardium. The method in brief: as §1
Experiment [4] has as its system Canis familiaris. Put plainly: Effective dose required to increase the myocardial contractile force (CF) 50% above base line when administered intravenously. The class given is functional. The settings on record: Canis lupus familiaris, Myocardium, iv. In a few lines:
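Dopamine standard (10–15 μg/kg/min, 3 min) checked inotropic responsiveness. Compounds dissolved in DMF, diluted to 10% final in saline; stepwise 3–4 increasing doses, each infused over 5 min after prior peak. CF, MAP, HR expressed as % change from predrug control vs cumulative dose.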

As for `Cc1[nH]c(=O)c(C#N)cc1-c1ccncc1` [MILRINONE], the Activity in the experiment with Canis familiaris [1] is recorded as -13; with Canis familiaris [2] it was 15; with Canis familiaris [3] it was 105. The compound also came in with an ED50 with Canis familiaris [4] of 0.022 mg/kg.
